Source: PubChem
Hits are enriched below; roughly 3.5% of the tested compounds scored in any of these assays.
RGS4 block: human RGS4 inhibition | P49798 | HEK293 M3R/RGS4 inducible, Fluo-4 calcium flux; active compounds read high; triggered by carbachol at its EC20 | B-score at 10 µM | 0.45% of 310,000 active;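 active means B-score, a plate-corrected calcium signal, over three deviations above library mean, with baseline fluorescence within five deviations of library mean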;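 further: RGS4 expression induced by doxycycline in cells with stable M3 receptor; B-score is computed from the integrated fluorescence ratio over baseline after carbachol; higher B-score means a larger calcium signal and so more RGS4 inhibition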
Target sequence (P49798 whole entry, looked up): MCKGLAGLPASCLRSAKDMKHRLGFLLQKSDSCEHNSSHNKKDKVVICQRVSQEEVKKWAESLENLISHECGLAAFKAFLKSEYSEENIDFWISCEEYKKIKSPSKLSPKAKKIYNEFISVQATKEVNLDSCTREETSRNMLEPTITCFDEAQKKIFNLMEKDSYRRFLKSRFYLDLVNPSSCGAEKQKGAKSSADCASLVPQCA
MrgX1 allo act: allosterically activates human MrgX1 receptor signaling. Q96LB2. MrgX1-HEK293, Fluo-4 calcium flux, FDSS; active compounds read high. B-score at 10 µM. 0.63% of 310,000 active;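 active means plate-corrected calcium response at least 3 library SD above typical, normal starting fluorescence, not activating the receptor alone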;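 further: compound read alongside a low EC10 to EC30 dose of BAM8-22 agonist; peak minus trough fluorescence over baseline measured at the second addition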
Target sequence (Q96LB2 whole entry, looked up): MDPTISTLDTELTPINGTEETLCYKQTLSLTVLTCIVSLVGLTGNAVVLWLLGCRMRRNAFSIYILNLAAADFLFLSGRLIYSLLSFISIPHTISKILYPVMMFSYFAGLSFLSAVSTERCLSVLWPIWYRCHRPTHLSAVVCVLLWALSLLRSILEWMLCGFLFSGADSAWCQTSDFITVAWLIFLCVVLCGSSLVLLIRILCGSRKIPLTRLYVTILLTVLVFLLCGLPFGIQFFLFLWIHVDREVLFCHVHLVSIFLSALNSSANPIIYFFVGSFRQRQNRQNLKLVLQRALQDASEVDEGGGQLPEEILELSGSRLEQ
MrgX1 antagonist: blocks BAM8-22 activation of human MrgX1 receptor; 1.3% of 310,000 active; MRGX1-HEK293 calcium flux, Fluo-4, BAM8-22 antagonism; active compounds read low; B-score at 10 µM;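 active means calcium-response B-score plate-corrected more than 3 library SD below zero, starting fluorescence within 5 deviations, no agonist response on first addition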;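 further: peak minus trough fluorescence over baseline after final BAM8-22 challenge near maximal dose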
MrgX1 ag: human MrgX1 receptor agonism, primary screen; Q96LB2; MrgX1-HEK293 cells, Fluo-4 calcium fluorescence, agonist mode; active compounds read high; B-score at 10 µM; 0.44% of 310,000 active;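 active means calcium response B-score plate-corrected fluorescence ratio at least 3 library SD, with starting fluorescence B-score inside 5 SD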
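Material – MrgX1-expressing HEK293 cells · Input – 15,000 cells seeded per well · Dosing – compound as first of three additions · Times – overnight seeding, then 1 h dark dye loading · Measured by – kinetic Fluo-4 NW fluorescence of intracellular calcium · Read-out – B-scored fluorescence response ratio · Benchmarks – positive and negative control wells on each plate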
RGS4 act: potentiators or activators of RGS4; 0.92% of 310,000 active; HEK293 M3R/inducible RGS4, carbachol calcium flux Fluo4; active compounds read low; AID 463111; B-score at 10 µM;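 active means B-score of the integrated calcium signal more than 4 SD below the library mean, with starting fluorescence not abnormally high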;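 further: negative B-score means reduced calcium response which marks RGS4 activation or potentiation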
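System – HEK293 FlpIn-TREx cells, stable M3R, doxycycline-inducible RGS4 · Reagent – ECmax carbachol challenge · Times – compound preincubation 20 min at room temperature before agonist · Technique – Fluo4 fluorescence kinetic imaging of calcium · Measure – B score of integrated Fluo4 ratio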
MrgX1 ant reconf: confirmation of human MrgX1 receptor antagonists; shares compounds with MrgX1 antagonist; MrgX1-HEK293, BAM8-22 calcium flux, Fluo-4; active compounds read low; remaining BAM8-22 calcium response % of control (active compounds read low), % at 10 µM; 19% of 2,300 active;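 active means remaining agonist calcium response no higher than 100% minus 3 SD of agonist-only control wells, with starting fluorescence near control levels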;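 further: agonist BAM8-22 given at a near maximal EC90 to ECmax level; peak minus minimum fluorescence divided by baseline after agonist addition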
HEK293 Ca flux: MrgX1 antagonist counter-screen hit in parental HEK293 cells | shares compounds with MrgX1 antagonist | fluorescence ratio F(max-min)/F0 at 10 µM | AID 624111 | 2% of 4,000 active | Fluo-4 calcium fluorescence, FDSS;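 active means duplicate-averaged calcium fluorescence ratio at least three times the standard deviation of buffer wells, a nonspecific response in parental cells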
HEK293 Ca counter: counter-screen for MrgX1 allosteric activators: effect in parental HEK293 cells. shares compounds with MrgX1 antagonist. parental HEK293 calcium flux, Fluo-4 fluorescence ratio; active compounds read high. fluorescence ratio F(max-min)/F0 at 10 µM. 0.4% of 4,000 active. AID 624114;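 active means calcium fluorescence ratio, averaged over duplicates, at least 3 SD of the buffer-well ratio, meaning a nonspecific response in receptor-free cells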;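 further: untransfected parental HEK293 lacking MrgX1 used as counterscreen for MrgX1 allosteric activators; fluorescence change taken during the second addition on a kinetic imager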
HEK293 Ca cntr2: MrgX1 activator counter-screen hit in parental HEK293 cells. AID 624115. Fluo-4 calcium fluorescence (FDSS); active compounds read high. 8.7% of 4,000 active. fluorescence ratio F(max-min)/F0 at 10 µM. shares compounds with MrgX1 antagonist;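 active means calcium fluorescence ratio at least three times the spread of buffer wells, meaning a non-specific response in parental cells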
Large screens that a line does not name were inactive (follow-up assays come after a bar, where shown); ! = a repeat was not active.

COC(=O)c1ccc(NC(=O)Cn2nnc(-c3cccs3)n2)cc1	none
O=C(CCSc1ccccc1)NC1CCCC1	MrgX1 antagonist -8.8 | MrgX1 ant reconf inactive | HEK293 Ca flux inactive | HEK293 Ca counter inactive | HEK293 Ca cntr2 inactive
O=[N+]([O-])c1ccc(/C=N/Nc2nc(NCc3ccccc3)nc(N3CCOCC3)n2)cc1	none
O=C(Nc1scc(-c2ccccc2)c1C(=O)O)c1ccco1	none
CCOc1ccc(C(C)=O)cc1CSc1nc2nc(C)cc(C)n2n1	MrgX1 antagonist -5.7 | MrgX1 ant reconf 69% | HEK293 Ca flux inactive | HEK293 Ca counter inactive | HEK293 Ca cntr2 inactive
CCC1CN(C(=O)N2CCC(C(=O)NCc3ccc(OC)cc3OC)CC2)c2ccccc2O1 (stereo not drawn)	none
COc1ccc(-n2c(CNC(=O)c3cccs3)n[nH]c2=S)cc1	MrgX1 antagonist -4.8 | MrgX1 ant reconf inactive | HEK293 Ca flux inactive | HEK293 Ca counter inactive | HEK293 Ca cntr2 inactive
O=[N+]([O-])c1cccnc1S(=O)(=O)c1ccccc1	none
COC(=O)CC1C(=O)NCCN1C(=O)CSc1nc2ccccc2s1 (stereo not drawn)	none
CCn1c(SCC(=O)Nc2ccc(C(C)=O)cc2)nc2nc3c(cc2c1=O)CCCC3	MrgX1 antagonist -5.8 | MrgX1 ant reconf inactive | HEK293 Ca flux inactive | HEK293 Ca counter inactive | HEK293 Ca cntr2 inactive
Cc1ccc(C(c2nnnn2C2CCCC2)N2CCN3CCCC3C2)cc1 (stereo not drawn)	MrgX1 antagonist -6.4 | MrgX1 ant reconf inactive | HEK293 Ca flux inactive | HEK293 Ca counter inactive | HEK293 Ca cntr2 inactive
CC(=O)N1CCN(C(=O)c2ccc(NS(=O)(=O)c3ccc4[nH]c(=O)[nH]c4c3)cc2)CC1	none
Cc1ccc2nc(-c3ccc(N4C(=N)SC5CS(=O)(=O)CC54)cc3)sc2c1 (stereo not drawn)	MrgX1 antagonist -7.25 | MrgX1 ant reconf 85.0% | HEK293 Ca flux inactive | HEK293 Ca counter inactive | HEK293 Ca cntr2 inactive
O=C(Nn1c(=O)[nH]c2ccccc2c1=O)c1ccco1	none
CC1(C)CC(=O)C/C(=N/NC(=O)COc2ccc(Cl)cc2Cl)C1	none
COc1ccccc1OCC(=O)NCC1CCCN(Cc2cnn(C(C)C)c2)C1 (stereo not drawn)	none
CCn1cc([N+](=O)[O-])c(C(=O)Nc2nc(-c3ccc(C)cc3)c(C)s2)n1	MrgX1 antagonist -10 | MrgX1 ant reconf inactive | HEK293 Ca flux inactive | HEK293 Ca counter inactive | HEK293 Ca cntr2 inactive
CCOC(=O)C(NCCOC)(NC(C)=O)C(F)(F)F (stereo not drawn)	none
Cc1ccccc1NC(=O)CN1C(=O)c2ccccc2C1=O	none
COc1ccc(OC)c(CN2CCN(C(=O)CCC(=O)c3cccs3)CC2)c1	none
COc1ccc(C(=O)OCCOc2cccc(Cl)c2)cc1S(=O)(=O)N1CCOCC1	none
Cc1ccc(S(=O)(=O)NC(=O)c2ccccc2)cc1C(C)C	MrgX1 antagonist -8.09 | MrgX1 ant reconf inactive | HEK293 Ca flux inactive | HEK293 Ca counter inactive | HEK293 Ca cntr2 inactive
Fc1ccccc1C1CC(c2ccco2)=Nc2ccccc2S1 (stereo not drawn)	none
Cc1ccc(S(=O)(=O)Nc2cccc(-c3ccc(N4CCCCCC4)nn3)c2)cc1	none
C#CCOCCOCCOCCNc1nc(N2CCN(C(=O)C([C@@H](C)CC)n3cc(C(N)COC(=O)C(F)(F)F)nn3)CC2)nc(N2CCN(C(=O)[C@H](CCCCN)n3cc(C(N)[C@H](C)CC)nn3)CC2)n1 (stereo partly drawn)	none
COc1ccc(C(=O)NC2CCN(C(=S)Nc3ccc(C)cc3)CC2)cc1	MrgX1 antagonist -4.7 | MrgX1 ant reconf inactive | HEK293 Ca flux inactive | HEK293 Ca counter inactive | HEK293 Ca cntr2 inactive
COC(=O)c1ccc(NCN2C(=O)C3C4CCC(C4)C3C2=O)cc1 (stereo not drawn)	MrgX1 antagonist -5.6 | MrgX1 ant reconf inactive | HEK293 Ca flux inactive | HEK293 Ca counter inactive | HEK293 Ca cntr2 inactive
CCN(c1ccccc1)P(=O)(Nc1ccccc1)Nc1ccccc1	none
CCOC(=O)Cc1nnc(Nc2cccc(O)c2)c2ccccc12	MrgX1 antagonist -6.3 | MrgX1 ant reconf inactive | HEK293 Ca flux inactive | HEK293 Ca counter inactive | HEK293 Ca cntr2 inactive
COc1ccc(-c2cn3c(C)c(C(=O)Nc4cccc(C)n4)sc3n2)cc1	MrgX1 antagonist -5.3 | MrgX1 ant reconf 82% | HEK293 Ca flux inactive | HEK293 Ca counter inactive | HEK293 Ca cntr2 inactive
Cc1ccccc1/C=C/C(=O)N1CCOCC1	none
O=C1CC(c2cccc(Oc3ccccc3)c2)NC(=O)N1 (stereo not drawn)	MrgX1 antagonist -8.2 | MrgX1 ant reconf inactive | HEK293 Ca flux inactive | HEK293 Ca counter inactive | HEK293 Ca cntr2 inactive
CCOC(=O)c1c(S(=O)(=O)N2CCCCCC2)c(C)n(C)c1C	none
Cc1ccc(C(C(=O)NC2CCCC2)N(Cc2ccc(F)cc2)C(=O)c2csnn2)o1 (stereo not drawn)	MrgX1 antagonist -4.6 | MrgX1 ant reconf inactive | HEK293 Ca flux inactive | HEK293 Ca counter inactive | HEK293 Ca cntr2 inactive
CC(C)Cc1ccc(C(C)C(=O)Nc2nccs2)cc1 (stereo not drawn)	MrgX1 antagonist -4.69 | MrgX1 ant reconf 72.0% | HEK293 Ca flux inactive | HEK293 Ca counter inactive | HEK293 Ca cntr2 inactive
COc1ccc(C(=O)/C=C/c2ccc(OC)cc2OC)c(O)c1	none
COc1ccc(C(=O)c2ccc(Cl)cc2)cc1	none
COc1ccc(NC(=O)c2nc[nH]c2C(=O)N2CCN(C(=O)OC(C)(C)C)CC2)cc1	MrgX1 antagonist -7.7 | MrgX1 ant reconf inactive | HEK293 Ca flux inactive | HEK293 Ca counter inactive | HEK293 Ca cntr2 inactive
COc1ccc(NC(=O)c2sc3nc(N4CCOCC4)c4c(c3c2N)CC(C(C)C)OC4)c(OC)c1 (stereo not drawn)	none
Cc1ccc(NC(=O)CSCC(=O)NNC(=O)c2ccoc2C)cc1	none
Cc1ccc(S(=O)(=O)N(CC(=O)Nc2ccccc2C(=O)O)c2cccc(Cl)c2C)cc1	MrgX1 antagonist -7.1 | MrgX1 ant reconf inactive | HEK293 Ca flux inactive | HEK293 Ca counter inactive | HEK293 Ca cntr2 inactive
CCOC(=O)C(CN1CCCC1)c1ccccc1 (stereo not drawn)	none
CC(C)n1c(NCc2cc(Cl)ccc2O)nc2ccccc21	MrgX1 antagonist -7.1 | MrgX1 ant reconf inactive | HEK293 Ca flux inactive | HEK293 Ca counter inactive | HEK293 Ca cntr2 inactive
CCCCOCCCNc1ncnc2c1[nH]c1ccccc12	MrgX1 antagonist -14 | MrgX1 ant reconf 26% | HEK293 Ca flux inactive | HEK293 Ca counter inactive | HEK293 Ca cntr2 inactive
COc1ccccc1OCC(=O)Nc1ccc(S(=O)(=O)NC(C)=O)cc1	MrgX1 antagonist -6.7 | MrgX1 ant reconf inactive | HEK293 Ca flux inactive | HEK293 Ca counter inactive | HEK293 Ca cntr2 inactive
